Among all 360,000 compounds or so, about 1,700 (0.47%) were called active.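 Rule for the calls: active = inhibition above its plate's cutoff, the mean of tested wells on that plate plus 3 SD (cut at about 29% in these data); inactive = the rest.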 Only a selection was taken, and actives are over-represented in it overall.

In this assay the target is Melanocortin receptor 4 (Homo sapiens) (UniProt P32245). Kind of assay: blockers of MC4R Gs-cAMP response – cell-based, TR-FRET, antagonist arm of biased-ligand search, primary screen (AID 540295).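 Note: 0% = Melanotan II alone and 100% = Melanotan II plus saturating MCL0020.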 The settings on record: MC4R-expressing cells, MTII-stimulated cAMP, LANCE TR-FRET; at 6.5 µM; hits give high values. In short, it runs like this: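 System: U2OS-MC4R stable cell line; Technique: Eu-cAMP/anti-cAMP TR-FRET, emission 671 nm; Repeats: single well per compound; Also added: Melanotan II; Dosing: one concentration, 6.5 µM nominal; Schedule: 30-min compound, 1-h challenge, 1-h detection, room temperature.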
Sequence of Melanocortin receptor 4 (Homo sapiens) (P32245 whole entry, looked up): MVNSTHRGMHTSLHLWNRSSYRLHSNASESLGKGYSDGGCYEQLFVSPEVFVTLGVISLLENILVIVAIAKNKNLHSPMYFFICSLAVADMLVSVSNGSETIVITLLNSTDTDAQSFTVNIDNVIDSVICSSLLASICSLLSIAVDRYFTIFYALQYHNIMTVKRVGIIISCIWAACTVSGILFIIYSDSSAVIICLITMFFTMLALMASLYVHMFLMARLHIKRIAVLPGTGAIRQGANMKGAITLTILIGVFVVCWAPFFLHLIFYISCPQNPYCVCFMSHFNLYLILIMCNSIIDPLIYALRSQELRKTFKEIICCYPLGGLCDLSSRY
For `Cc1cccc(-c2nc3c(c(SCC(=O)N4CCOCC4)n2)CCCC3)c1`, the inhibition was 3.91% (inactive).

Turning to `O=C(Oc1ccc(-c2nnco2)cc1)c1ccc(F)c(S(=O)(=O)N2CCOCC2)c1`, the inhibition was 16.3% (inactive).

In the case of `CCCOc1ccc(F)cc1-c1cc(C(=O)Nc2ccc(F)c(Cl)c2)[nH]n1`, the inhibition is 3.21% (inactive).

Consider `O=C(COC(=O)[C@H](Cc1ccccc1)NC(=O)c1cccs1)Nc1cc(F)ccc1F`, for which the inhibition is 31.4% (active).

Take `O=C(O[C@@H]1[C@H](Cc2ccccc2)NS(=O)(=O)[C@H]2C[C@@H]3C=C[C@]12O3)c1ccccc1Br`: the inhibition is 12% (inactive).

As to `CC(C)Cc1nc(N2CCOCC2)c(C#N)c2c1CCC2`, the inhibition is 8.79% (inactive).

On to `O=S(=O)(NCc1ccco1)c1cnc(Cl)c(Cl)c1`, for which the inhibition is 44.9% (active).

Regarding `Cc1ccc(S(=O)(=O)N(C)CC(=O)OCC(=O)Nc2ccccc2)cc1`, the inhibition was 34.1% (active).

Turning to `NC(=O)c1ccc(NC(=O)COC(=O)C(Cc2ccccc2)NC(=O)c2ccccc2)cc1` (stereo unspecified), the inhibition is 11% (inactive).

With `O=[N+]([O-])/C=C/c1ccc2c(ccn2Cc2ccccc2)c1`, the inhibition is 46.2% (active).

As to `COc1cccc(-c2cc(NC(C)=O)c3ncc(-c4cccc(C(C)=O)c4)n3c2)c1`, the inhibition was 8.07% (inactive).

Take `CNC(=O)C[C@H]1C(=O)N(c2ccc(OC)cc2)C[C@@H]1Cc1ccccc1`: the inhibition was -3.72% (inactive).

As to `O=C(O)c1n[nH]nc1-c1ccccc1`, the inhibition was 3.02% (inactive).

As for `O=C(Cc1ccccc1)Nc1c(C(=O)N2CCCCCC2)cnn1-c1ccccc1`, the inhibition is 1.13% (inactive).

With `Cc1ccc(S(=O)(=O)CCC(=O)OCc2ccccc2)cc1`, the inhibition is 3.4% (inactive).

`Cc1cccc(OCC(O)Cn2c(N3CCCCC3)nc3c2c(=O)[nH]c(=O)n3C)c1` (stereo unspecified): the inhibition was 32.4% (active).

Regarding `N#Cc1ccc(OCC(=O)Nc2nc(-c3ccccn3)cs2)cc1`, the inhibition was -1.39% (inactive).

As to `NC1=NC(=O)S/C1=C\c1ccc(O)cc1`, the inhibition was -45.1% (inactive).

Take `CCCCCCCC(=O)OC(CN1CCCCCC1)CN1CCCC1=O` (stereo unspecified): the inhibition is 3.62% (inactive).

Consider `COc1ccccc1C(=O)NC(CCSC)C(=O)NNC(=O)c1csc(N2CCOCC2)n1` (stereo unspecified), for which the inhibition was 14.9% (inactive).

Turning to `CC(Sc1ccc(S(=O)(=O)N2CCN(C)CC2)cn1)C(=O)NC1CCCC(C)C1C` (stereo unspecified), the inhibition was -2.08% (inactive).

As to `CCCc1nc2oc3c(OCC)ncnc3c2c2c1COC(C)(C)C2`, the inhibition is 2.51% (inactive).

Turning to `COc1cccc(OCC(=O)NCCS(=O)(=O)N2CCN(c3ccccc3)CC2)c1`, the inhibition was 1.47% (inactive).

On to `CCN1CCN(c2nc(Nc3cc(OC)ccc3OC)nc(Nc3cc(OC)ccc3OC)n2)CC1`, for which the inhibition is 12.3% (inactive).

For the molecule `O=C1NC(c2ccccc2)CCC1(Cl)Cl` (stereo unspecified), the inhibition was 3.93% (inactive).

With `Cc1ccc(S(=O)(=O)N2CCC(C(=O)OCC(=O)N3CC(=O)Nc4ccccc43)CC2)cc1`, the inhibition was 20.2% (inactive).

Usually inhibition stands for the change of the read-out against control, counted positive when it falls.

The values are drawn from PubChem BioAssay AID540295 (The Scripps Research Institute Molecular Screening Center, 2011).
